Experimental data pooled from the literature.
Each line is one published result; the experiments were not run side by side.
Target: STE20/SPS1-related proline-alanine-rich protein kinase (STK39, Homo sapiens, UniProt Q9UEW8)

For Cc1nn(C)cc1-c1nc2c(N3CCN(Cc4ccc(Cl)cc4)CC3)c(Cl)cnc2[nH]1, the remaining binding was 100% (binding, competition with immobilised ligand; 1 µM).
With Nc1ncc(-c2nc(N3CCOCC3)nc(N3CCOCC3)n2)c(C(F)F)n1 the remaining binding was 70% (binding, competition with immobilised ligand; 10 µM).
For CC(C)(C)c1cc(C=C(C#N)C#N)cc(Br)c1O, the remaining activity was 87.6% (enzyme activity, inhibitor; 0.5 µM).
The remaining binding of Cn1cncc1[C@](O)(COc1ccc(C#N)cc1-c1ccc(OC(F)(F)F)cc1)c1ccc(C#N)cc1 is reported as 50% (cell-free assay, competition with immobilised ligand; 1 µM).
The inhibition of COc1cc(Nc2ncc(F)c(Nc3ccc4c(n3)NC(=O)C(C)(C)O4)n2)cc(OC)c1OC is reported as 65% (binding; 10 µM).
The remaining binding of COc1ncccc1-c1cnn2ccc(N3CCN(C(=O)OC(C)C)CC3)nc12 is reported as 88% (binding, competition with immobilised ligand; 1 µM).
N#CC1(c2ccccn2)CCN(Cc2cc(C(=O)O)c(=O)n3ccccc23)CC1 gave a remaining binding of 56% (cell-free assay, competition with immobilised ligand; 1 µM).
The remaining signal of O=c1[nH]c2ccccc2n1C1CCN(Cc2ccc(-c3[nH]c4cc5ncnc5cc4nc3-c3ccccc3)cc2)CC1 is reported as 98.2% (cell-free assay; 0.5 µM).
